Test [1] has as its system Saccharomyces cerevisiae. The test is described as follows: Growth inhibition of Saccharomyces cerevisiae 1138 mutant by yeast bioassay. The class given is functional.
The test system of another test is M109. The test is described as follows: Cytotoxicity against mouse M109 cells. Type of test: functional, cell-based. In outline: (§1)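 Cell-culture cytotoxicity in a 25-line panel by standard methods. Activity given as IC50 in µM.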
Test [2] concerns A2780. The test is described as follows: Cell cycle arrest in human A2780 cells overexpressing wild type p53 by accumulation at G1 phase at 5 X respective cytotoxic IC50 after 24 hrs by FACS. Type of test: functional, cell-based. In outline: (§2)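 Flow cytometry (FACS) of A2780/p53wt cells after 24 h exposure at increasing multiples of each compound's own IC50, scored for G1 arrest and apoptosis; A2780/mutp53 cells run alongside.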
Background: In flow cytometry, cells or beads pass a laser one at a time.

Test [3] deals with A2780. The test is described as follows: Induction of apoptosis in human A2780 cells overexpressing wild type p53 at >5 X respective cytotoxic IC50 after 24 hrs. The class given is functional, cell-based. In outline:
as §2

Test [4] is described as follows: Cytotoxicity against human OVACR3 cells. The class given is functional, cell-based. In outline: as §1
For a further test, the system named is A-431. The test is described as follows: Cytotoxicity against human A431 cells. The class given is functional, cell-based. In outline:
as §1

The next test concerns MLF. The test is described as follows: Cytotoxicity against MLF cells. Particulars: Mus musculus. Type of test: cell-based. In outline:
as §1

Test [5] relates to Saccharomyces cerevisiae. The test is described as follows: Growth inhibition of Saccharomyces cerevisiae 1353 mutant by yeast bioassay. The class given is functional.
Test [6] concerns Saccharomyces cerevisiae. The test is described as follows: Growth inhibition of Saccharomyces cerevisiae 1140 mutant by yeast bioassay. The class given is functional.

SMILES strings stand for the structures. The source made the active and inactive calls. The calls are words filed in the database; no cut-off is given here.

`Clc1c2ccccc2nc2c1oc1ccccc12` yielded an IC12 in the test with Saccharomyces cerevisiae [1] above 400 µg/mL.
On the same count and under the same terms, the figure for `Ic1c2ccccc2nc2c1oc1ccccc12` is above 400 µg/mL; for `O=C(OCCOC(=O)c1c2ccccc2nc2c1[nH]c1ccccc12)c1c2ccccc2nc2c1[nH]c1ccccc12` it is above 400 µg/mL.
In the test on Saccharomyces cerevisiae [1], `C=CCn1c2ccccc2c2c1cc1ccccc1[n+]2C.O=S(=O)([O-])C(F)(F)F` returned an IC12 of 200 µg/mL.
The same measure, in the same setting: the figure for `C[n+]1c2ccccc2cc2[n-]c3ccccc3c21` [CRYPTOLEPINE] is 0.5 µg/mL.
Usually IC50 stands for the midpoint of a concentration-inhibition curve. The low end stands for greater potency in that assay, the high end for weaker potency in that assay. `CC[n+]1c2ccccc2cc2[nH]c3ccccc3c21.[I-]` returned an IC12 in the test with Saccharomyces cerevisiae [1] of 40 µg/mL. The compound further showed a half-maximal inhibitory concentration (IC50) with M109 below 50 µM.
Compound `O=c1c2c3ccccc3nc3c4ccccc4n(c(=O)c4c5ccccc5nc5c6ccccc6n1c54)c32` returned an IC12 with Saccharomyces cerevisiae [1] above 400 µg/mL.
The same measure, in the same setting: the figure for `NC(=O)c1c2cc(Br)ccc2nc2c1[nH]c1ccccc12` is 400 µg/mL.
In turn, `O=C1OCc2c3ccccc3nc3c4ccccc4n1c23` came in with an IC12 in the test with Saccharomyces cerevisiae [1] of 50 µg/mL. The compound further had an IC50 in the test with M109 below 10 µM.
In the test with Saccharomyces cerevisiae [1], `c1ccc2nc3c(cc2c1)oc1ccccc13` came in with an IC12 above 400 µg/mL.
For the compound `Cc1c2nc3ccccc3c-2[nH]c2ccccc12`, the IC12 in the test on Saccharomyces cerevisiae [1] is 50 µg/mL. The compound further returned an IC50 in the test on M109 below 10 µM.
`OCc1c2ccccc2nc2c1[nH]c1ccccc12`: the IC12 in the test on Saccharomyces cerevisiae [1] is 125 µg/mL.
The same measure, in the same setting: the figure for `CCCn1c2ccccc2c2c1cc1ccccc1[n+]2C.O=S(=O)([O-])C(F)(F)F` is 125 µg/mL; for `O=c1c2ccccc2[nH]c2c1oc1ccccc12` it is above 400 µg/mL.
With `C[n+]1c2ccccc2cc2[nH]c3ccccc3c21` [listing 1 of 2 here], the result in the test on A2780 [2] was Active. Moreover, the Activity result in the test with A2780 [3] was “Dose-dependent effect”.
Turning to `CC(=O)n1c2ccccc2c2c1cc1ccccc1[n+]2C.[Cl-]`, the result in the test with A2780 [2] was Active. For the same compound, the IC12 in the test with Saccharomyces cerevisiae [1] stood at 5 µg/mL. Besides, the Activity result in the test on A2780 [3] was “Dose-dependent effect”. In addition, the IC50 in test [4] was 0.5 µM; in the test with M109, below 1 µM; in the test with A-431 it was 0.34 µM; in the test on MLF, 4.9 µM.
`C[n+]1c2ccccc2cc2[nH]c3ccccc3c21` [listing 2 of 2 here]: the IC50 in test [4] was 0.5 µM; with M109, below 1 µM; with A-431 it was 0.34 µM; in the test with MLF it was 4.9 µM.
Turning to `O=Cc1c2ccccc2nc2c1[nH]c1ccccc12`, the IC12 with Saccharomyces cerevisiae [1] is above 400 µg/mL.
As to `COC(=O)c1c2cc(Br)ccc2nc2c1[nH]c1ccccc12`, the IC12 in the test on Saccharomyces cerevisiae [1] worked out at 100 µg/mL.
With `C[n+]1c2ccccc2cc2[n-]c3ccccc3c21.Cl` [CRYPTOLEPINE HYDROCHLORIDE], the IC12 in the test on Saccharomyces cerevisiae [5], in the test on Saccharomyces cerevisiae [1] and in the test on Saccharomyces cerevisiae [6] was 0.6 µg/mL throughout. This compound also yielded a concentration for half-maximal inhibition (IC50) in the test with M109 below 1 µg/mL.
`c1ccc(Cn2c3ccccc3c3nc4ccccc4cc32)cc1` had an IC12 with Saccharomyces cerevisiae [1] above 400 µg/mL.
In the test with Saccharomyces cerevisiae [1], `O=C(O)c1c2nc3ccccc3c-2[nH]c2ccccc12` came in with an IC12 above 400 µg/mL.
Same read-out and setting: the figure for `C[n+]1c2ccccc2cc2oc3ccccc3c21.[I-]` is 400 µg/mL.
In the test with Saccharomyces cerevisiae [1], `CC(=O)n1c2ccccc2c2nc3ccccc3cc21` registered an IC12 of 80 µg/mL.
The same measure, in the same setting: the figure for `CC(CO)(CO)NCc1c2ccccc2nc2c1[nH]c1ccccc12` is above 400 µg/mL.
With `COC(=O)c1c2ccccc2nc2c1[nH]c1ccccc12`, the IC12 with Saccharomyces cerevisiae [1] came to 40 µg/mL. This compound showed an IC50 with M109 below 10 µM.
As to `c1ccc2nc3c(cc2c1)[nH]c1ccccc13` [QUINDOLINE], in the test on Saccharomyces cerevisiae [1], the IC12 came to 150 µg/mL.
Still for that read-out and setting: the figure for `CCn1c2ccccc2c2c1cc1ccccc1[n+]2C.O=S(=O)([O-])C(F)(F)F` is 80 µg/mL.
For `O=C(OCCO)c1c2ccccc2nc2c1[nH]c1ccccc12`, the IC12 in the test on Saccharomyces cerevisiae [1] is above 400 µg/mL.
On the same count and under the same terms, the figure for `CCC[n+]1c2ccccc2cc2[nH]c3ccccc3c21.[I-]` is 400 µg/mL; for `C[n+]1c2ccccc2cc2[nH]c3ccccc3c21.[I-]` [CRYPTOLEPTINE IODIDE] it is 1.5 µg/mL.
Same read-out and setting: the figure for `CCCC[n+]1c2ccccc2cc2[nH]c3ccccc3c21.[Br-]` is above 400 µg/mL.
In the test on Saccharomyces cerevisiae [1], `Cn1c2ccccc2c2c1cc1ccccc1[n+]2C.O=S(=O)([O-])C(F)(F)F` gave an IC12 of 5 µg/mL. The same compound yielded an IC50 with M109 below 10 µM.
As to `CCCCn1c2ccccc2c2c1cc1ccccc1[n+]2C.O=S(=O)([O-])C(F)(F)F`, the IC12 with Saccharomyces cerevisiae [1] worked out at 90 µg/mL.

Values taken from ChEMBL document CHEMBL1144068, “Synthesis and biological evaluation of analogues of cryptolepine, an alkaloid isolated from the Suriname rainforest” (J Nat Prod, 1999).
